Target: urease (Canavalia ensiformis, UniProt P07374)
Experiment: In vitro kinetic assay
Assay type: biochemical, jack bean
Outline: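 Jack bean urease was run without and with several concentrations of the test compound, and the data were plotted as Lineweaver–Burk double-reciprocal plots. A secondary replot of Km against inhibitor concentration gave Ki. All data were in triplicate.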

Chain of urease (P07374 whole entry, looked up): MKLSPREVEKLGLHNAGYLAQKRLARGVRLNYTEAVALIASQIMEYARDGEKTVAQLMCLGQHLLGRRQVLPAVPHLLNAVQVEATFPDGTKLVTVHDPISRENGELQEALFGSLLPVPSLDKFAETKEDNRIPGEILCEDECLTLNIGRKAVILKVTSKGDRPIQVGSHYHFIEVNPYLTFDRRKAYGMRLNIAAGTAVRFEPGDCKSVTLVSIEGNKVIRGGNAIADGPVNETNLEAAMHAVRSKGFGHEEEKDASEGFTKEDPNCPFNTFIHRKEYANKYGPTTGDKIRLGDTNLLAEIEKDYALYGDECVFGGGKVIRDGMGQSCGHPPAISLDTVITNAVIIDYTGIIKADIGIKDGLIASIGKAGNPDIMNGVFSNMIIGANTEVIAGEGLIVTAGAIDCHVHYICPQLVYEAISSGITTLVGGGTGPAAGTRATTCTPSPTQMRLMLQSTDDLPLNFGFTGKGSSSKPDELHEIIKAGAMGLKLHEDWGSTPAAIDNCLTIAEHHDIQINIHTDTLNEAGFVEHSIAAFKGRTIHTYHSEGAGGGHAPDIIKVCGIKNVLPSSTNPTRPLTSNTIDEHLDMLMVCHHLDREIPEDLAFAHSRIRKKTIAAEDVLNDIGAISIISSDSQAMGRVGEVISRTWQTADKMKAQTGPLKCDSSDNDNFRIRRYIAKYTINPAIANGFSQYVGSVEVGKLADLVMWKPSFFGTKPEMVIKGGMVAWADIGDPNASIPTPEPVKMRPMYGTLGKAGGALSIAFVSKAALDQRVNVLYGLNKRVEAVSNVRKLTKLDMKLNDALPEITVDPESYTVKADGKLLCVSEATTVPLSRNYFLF

Ki: 1990 nM | type of urease inhibition (Lineweaver-Burk plot): uncompetitive inhibitor
Compound: Cc1cc(OCC(=O)N/N=C/c2ccc(OCc3cn(Cc4ccccc4)nn3)cc2)c2c(C)cc(=O)oc2c1 [13a, (E)-N'-(4-((1-Benzyl-1H-1,2,3-triazol-4-yl)methoxy)benzylidene)-2-((4,7-dimethyl-2-oxo-2H-chromen-5-yl)oxy)acetohydrazide]
